Results pooled from the literature.
Protocols differ between the studies behind these lines.
Observed: cell growth or viability

COc1cc(/C=C/C(=O)/C=C/c2c(C)nn(-c3ccccc3)c2Cl)cc(OC)c1O  IC50 (LLC-PK1; MTT; 72 h): 12.9 µM
CC(C)c1cc(C(=O)N2Cc3ccccc3C2)c(O)c2c1C(=O)C(C(F)(F)F)C2 (centres unmarked)  IC50 (UMUC3; ATP luminescence; 72 h): 59.6 µM
CCCCN(CCCC)C(=O)c1ncn2c(=O)n(C)nnc12  IC50 (U-118-MG; resazurin; 7 days): 62 µM
CC(C)C[C@H](NC(=O)[C@H](Cc1ccccc1)NC(=O)c1cnccn1)B(O)O  IC50 (NCI-H1581; ATP luminescence): 0.016 µM
CNC(=O)c1cccc2cc(Oc3ccnc4cc(OCC5(N)CC5)c(OC)cc34)ccc12  IC50 (Swiss-3T3; SRB): 0.064 µM
CN1/C(=N/c2ccc(Cl)cc2)c2cc(C(N)=O)nc3c(N)c(Cl)c(N)c1c23  IC50 (HCC44): 23.2 µM
COc1ccc(-c2nn(-c3ccc(S(C)(=O)=O)cc3)cc2/C=N/N=c2\[nH]c(-c3ccc(Br)cc3)cs2)cc1  IC50 (F180; MTT; 48 h): 59.6 µM
COc1cccc2c1C(=O)c1c(O)c3c(c(O)c1C2=O)C[C@@](O)(C(=O)CO)C[C@@H]3O[C@H]1C[C@H](N)[C@H](O)[C@H](C)O1  IC50 (Caco-2; MTT; 24 h): 12.3 µM
COc1cc([C@@H]2c3cc4c(cc3[C@@H](O[C@@H]3O[C@@H]5CO[C@@H](C)O[C@H]5[C@H](O)[C@H]3O)[C@H]3COC(=O)[C@H]23)OCO4)cc(OC)c1O  IC50 (Caco-2; MTS; 72 h): 14 µM
O=C(Nc1ccc(Cl)cc1)c1ccc([N+](=O)[O-])o1  IC50 (NCI-H1650; resazurin; 96 h): 0.38 µM
CC(C)c1cc(C(=O)N2Cc3ccccc3C2)c(O)c2cn[nH]c12  IC50 (UMUC3; ATP luminescence; 72 h): > 100 µM
COc1cc(/C=C/C(=O)/C=C/c2c(C)nn(-c3cccc([N+](=O)[O-])c3)c2Cl)cc(OC)c1OC  IC50 (LLC-PK1; MTT; 72 h): 5.93 µM
CC(C)c1cc(C(=O)N2Cc3ccccc3C2)c(O)c2c1C(=NO)CC2  IC50 (UMUC3; ATP luminescence; 72 h): 51.6 µM
Cc1[nH]c(/C=C2\C(=O)Nc3ccc(S(=O)(=O)N(C)c4cccc(Cl)c4)cc32)c(C)c1C(=O)N1CCN(C)CC1  IC50 (RD; 72 h): 2.11 µM
Cn1nnc2c(-c3ccccc3)ncn2c1=O  IC50 (U-118-MG; resazurin; 7 days): 3 µM
O=c1c(O)c(-c2ccc(O)c(O)c2)oc2cc(O)cc(O)c12  IC50 (RD; WST-1; 48 h): 29.8 µM
CC(C)c1cc(C(=O)N2Cc3ccccc3C2)c(O)c2c1C(=O)C(F)C2 (centres unmarked)  IC50 (UMUC3; ATP luminescence; 72 h): 69.9 µM
Nc1ncnc2c1ncn2[C@@H]1O[C@H](CO)[C@@H](O)[C@H]1O  IC50 (RD; WST-1; 48 h): 66.5 µM
COc1cc(Nc2nccc(-c3cnn4nc(OC)ccc34)n2)cc(C(F)(F)F)c1  IC50 (NCI-H1581; ATP luminescence): 0.41 µM
CC(C)Cc1ccc(-c2nn(-c3ccc(S(C)(=O)=O)cc3)cc2/C=N\N=C2/NC(=O)CS2)cc1  IC50 (F180; MTT; 48 h): 44.6 µM
